The values below come from ChEMBL document CHEMBL1157731, “Novel KCNQ2/Q3 agonists as potential therapeutics for epilepsy and neuropathic pain” (J Med Chem, 2010).

pEC50: −log10 of the molar value.

Chain of Histamine H1 receptor (Homo sapiens) (P35367 whole entry): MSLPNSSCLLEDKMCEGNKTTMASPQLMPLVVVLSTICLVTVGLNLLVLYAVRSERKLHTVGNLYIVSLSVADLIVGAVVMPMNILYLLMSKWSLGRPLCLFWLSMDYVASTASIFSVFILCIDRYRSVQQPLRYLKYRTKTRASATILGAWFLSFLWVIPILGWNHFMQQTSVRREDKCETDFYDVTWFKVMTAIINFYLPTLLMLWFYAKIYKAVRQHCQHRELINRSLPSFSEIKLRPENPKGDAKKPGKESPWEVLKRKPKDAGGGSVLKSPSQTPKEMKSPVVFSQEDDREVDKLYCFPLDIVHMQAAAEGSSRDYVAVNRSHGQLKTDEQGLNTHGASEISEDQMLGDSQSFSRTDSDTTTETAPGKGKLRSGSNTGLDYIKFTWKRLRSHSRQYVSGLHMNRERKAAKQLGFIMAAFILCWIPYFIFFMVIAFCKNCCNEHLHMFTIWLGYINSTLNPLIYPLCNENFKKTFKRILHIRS
Chain of Voltage-gated potassium channel, KQT; KCNQ2(Kv7.2)/KCNQ3(Kv7.3) (O43526 whole entry): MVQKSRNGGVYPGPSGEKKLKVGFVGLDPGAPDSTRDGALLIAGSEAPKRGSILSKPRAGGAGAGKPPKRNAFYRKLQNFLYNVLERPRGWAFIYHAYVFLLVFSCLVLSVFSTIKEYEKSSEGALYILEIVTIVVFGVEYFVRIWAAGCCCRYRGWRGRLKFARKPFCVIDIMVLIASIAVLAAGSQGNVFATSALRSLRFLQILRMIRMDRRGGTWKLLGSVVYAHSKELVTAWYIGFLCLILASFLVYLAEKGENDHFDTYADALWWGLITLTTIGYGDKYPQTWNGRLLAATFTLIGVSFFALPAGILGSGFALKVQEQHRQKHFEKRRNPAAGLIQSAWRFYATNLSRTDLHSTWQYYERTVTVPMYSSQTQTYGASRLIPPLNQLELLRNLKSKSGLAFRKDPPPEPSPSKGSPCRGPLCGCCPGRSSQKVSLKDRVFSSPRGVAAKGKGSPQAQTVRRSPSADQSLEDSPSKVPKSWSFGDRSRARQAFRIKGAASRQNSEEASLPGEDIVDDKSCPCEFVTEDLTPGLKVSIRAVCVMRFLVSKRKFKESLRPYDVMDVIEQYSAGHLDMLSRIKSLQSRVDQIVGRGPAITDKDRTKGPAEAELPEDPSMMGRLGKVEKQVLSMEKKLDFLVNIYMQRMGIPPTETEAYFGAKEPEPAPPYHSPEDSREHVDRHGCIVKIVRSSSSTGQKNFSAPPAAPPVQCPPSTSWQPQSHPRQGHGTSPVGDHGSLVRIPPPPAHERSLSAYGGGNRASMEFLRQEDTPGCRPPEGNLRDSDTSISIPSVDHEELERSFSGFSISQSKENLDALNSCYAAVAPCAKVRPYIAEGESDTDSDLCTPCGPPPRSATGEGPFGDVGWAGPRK
Chain of Voltage-gated potassium channel, KQT; KCNQ2(Kv7.2)/KCNQ3(Kv7.3) (O43525 whole entry): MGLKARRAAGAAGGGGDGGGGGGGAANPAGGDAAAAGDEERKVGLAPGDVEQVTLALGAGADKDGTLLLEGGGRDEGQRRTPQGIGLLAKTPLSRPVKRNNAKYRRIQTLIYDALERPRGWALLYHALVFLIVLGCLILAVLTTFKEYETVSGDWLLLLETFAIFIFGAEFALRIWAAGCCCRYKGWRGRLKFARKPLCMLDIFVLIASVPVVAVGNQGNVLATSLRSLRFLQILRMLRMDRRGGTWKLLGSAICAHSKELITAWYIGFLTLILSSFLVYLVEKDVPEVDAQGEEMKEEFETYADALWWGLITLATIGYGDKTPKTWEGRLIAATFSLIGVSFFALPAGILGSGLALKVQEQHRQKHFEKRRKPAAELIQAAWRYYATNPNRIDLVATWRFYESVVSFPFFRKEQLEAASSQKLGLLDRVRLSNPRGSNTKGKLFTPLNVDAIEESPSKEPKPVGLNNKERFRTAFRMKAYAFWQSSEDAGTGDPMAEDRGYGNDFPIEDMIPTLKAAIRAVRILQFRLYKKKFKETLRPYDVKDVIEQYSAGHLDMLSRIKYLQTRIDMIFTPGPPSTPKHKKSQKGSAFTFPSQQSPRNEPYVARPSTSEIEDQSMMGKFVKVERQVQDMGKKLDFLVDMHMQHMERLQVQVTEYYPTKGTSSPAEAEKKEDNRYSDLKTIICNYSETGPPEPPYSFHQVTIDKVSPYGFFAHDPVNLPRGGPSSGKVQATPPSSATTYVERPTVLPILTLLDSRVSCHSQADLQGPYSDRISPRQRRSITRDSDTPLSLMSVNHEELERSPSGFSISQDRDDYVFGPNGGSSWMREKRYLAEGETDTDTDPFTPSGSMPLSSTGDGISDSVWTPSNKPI

Test system in the first test: not listed separately
Kind of test: Binding affinity to vasopressin V1 receptor at 10 uM by displacement assay.
With `Cn1/c(=N/NC(=O)CC2CCCC2)sc2cc(OC(F)(F)F)ccc21`, the Activity worked out at 22%.

`CC(C)OC(=O)N/N=c1\sc2cc(OC(F)(F)F)ccc2n1C` returned an Activity of 0%.

Molecule `Cn1/c(=N/NC(=O)CC(C)(C)C)sc2cc(OC(F)(F)F)ccc21` had an Activity of 12%.

Another test addresses T1, B2 bradykinin receptor (Homo sapiens) (UniProt P30411).
T1 sequence (whole entry): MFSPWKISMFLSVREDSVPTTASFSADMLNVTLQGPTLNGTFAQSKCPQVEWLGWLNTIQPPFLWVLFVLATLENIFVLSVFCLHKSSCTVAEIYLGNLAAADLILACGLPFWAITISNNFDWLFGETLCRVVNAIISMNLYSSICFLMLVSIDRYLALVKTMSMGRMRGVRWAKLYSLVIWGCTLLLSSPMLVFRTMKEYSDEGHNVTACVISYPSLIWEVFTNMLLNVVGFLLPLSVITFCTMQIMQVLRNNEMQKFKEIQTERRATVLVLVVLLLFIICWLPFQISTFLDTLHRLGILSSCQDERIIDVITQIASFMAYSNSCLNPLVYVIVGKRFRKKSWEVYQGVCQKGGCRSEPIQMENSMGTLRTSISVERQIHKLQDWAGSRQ
As to the kind of experiment: Displacement of [3H]bradykinin from human recombinant bradykinin B2 receptor expressed in CHO cells. Format: cell-based.
For the molecule `Cn1/c(=N/NC(=O)CC2CCCC2)sc2cc(OC(F)(F)F)ccc21`, the Activity was determined as 49%.

`CC(C)OC(=O)N/N=c1\sc2cc(OC(F)(F)F)ccc2n1C`: the Activity is 0%.

On to `Cn1/c(=N/NC(=O)CC(C)(C)C)sc2cc(OC(F)(F)F)ccc21`, for which the Activity amounted to 0%.

In the next test the target is T2, Type-1 angiotensin II receptor (Homo sapiens) (UniProt P30556).
T2 sequence (whole entry): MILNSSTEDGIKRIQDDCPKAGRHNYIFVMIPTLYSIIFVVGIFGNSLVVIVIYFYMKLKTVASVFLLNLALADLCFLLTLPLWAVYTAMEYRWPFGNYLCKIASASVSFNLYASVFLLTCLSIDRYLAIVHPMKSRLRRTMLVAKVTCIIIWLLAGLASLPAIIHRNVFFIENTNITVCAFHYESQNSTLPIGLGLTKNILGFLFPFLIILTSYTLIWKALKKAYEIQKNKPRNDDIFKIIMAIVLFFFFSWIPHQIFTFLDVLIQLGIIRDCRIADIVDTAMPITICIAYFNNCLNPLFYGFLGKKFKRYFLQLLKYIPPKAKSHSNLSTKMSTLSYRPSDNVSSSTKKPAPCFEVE
As to the kind of experiment: Displacement of [125I][Sar1,Ile8]-AT2 from human recombinant AT1 angiotensin receptor expressed in HEK293 cells at 10 uM. Format: cell-based.
For `Cn1/c(=N/NC(=O)CC2CCCC2)sc2cc(OC(F)(F)F)ccc21`, the Activity is 18%.

`CC(C)OC(=O)N/N=c1\sc2cc(OC(F)(F)F)ccc2n1C`: the Activity was found to be 14%.

For the molecule `Cn1/c(=N/NC(=O)CC(C)(C)C)sc2cc(OC(F)(F)F)ccc21`, the Activity was 0%.

Another test addresses T3, Cholecystokinin receptor type A (Homo sapiens) (UniProt P32238).
T3 sequence (whole entry): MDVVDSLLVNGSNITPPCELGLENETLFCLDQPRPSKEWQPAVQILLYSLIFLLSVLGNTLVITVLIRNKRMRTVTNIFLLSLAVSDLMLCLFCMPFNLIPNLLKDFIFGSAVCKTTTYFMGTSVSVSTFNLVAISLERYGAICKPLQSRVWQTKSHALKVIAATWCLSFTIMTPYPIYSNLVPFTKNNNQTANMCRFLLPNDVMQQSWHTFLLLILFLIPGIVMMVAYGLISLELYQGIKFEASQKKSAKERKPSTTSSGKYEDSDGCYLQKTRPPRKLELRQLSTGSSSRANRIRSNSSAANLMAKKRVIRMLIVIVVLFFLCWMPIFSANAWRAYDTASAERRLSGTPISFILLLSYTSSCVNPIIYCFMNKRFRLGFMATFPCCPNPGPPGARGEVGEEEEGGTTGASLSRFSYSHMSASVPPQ
Kind of test: Displacement of radioligand from cholecystokinin A receptor at 10 uM.
On to `Cn1/c(=N/NC(=O)CC2CCCC2)sc2cc(OC(F)(F)F)ccc21`, for which the Activity was found to be 53%.

The molecule `CC(C)OC(=O)N/N=c1\sc2cc(OC(F)(F)F)ccc2n1C` had an Activity of 11%.

On to `Cn1/c(=N/NC(=O)CC(C)(C)C)sc2cc(OC(F)(F)F)ccc21`, for which the Activity stood at 0%.

Another test has as its target T4, Muscarinic acetylcholine receptor M1 (Homo sapiens) (UniProt P11229).
T4 sequence (whole entry): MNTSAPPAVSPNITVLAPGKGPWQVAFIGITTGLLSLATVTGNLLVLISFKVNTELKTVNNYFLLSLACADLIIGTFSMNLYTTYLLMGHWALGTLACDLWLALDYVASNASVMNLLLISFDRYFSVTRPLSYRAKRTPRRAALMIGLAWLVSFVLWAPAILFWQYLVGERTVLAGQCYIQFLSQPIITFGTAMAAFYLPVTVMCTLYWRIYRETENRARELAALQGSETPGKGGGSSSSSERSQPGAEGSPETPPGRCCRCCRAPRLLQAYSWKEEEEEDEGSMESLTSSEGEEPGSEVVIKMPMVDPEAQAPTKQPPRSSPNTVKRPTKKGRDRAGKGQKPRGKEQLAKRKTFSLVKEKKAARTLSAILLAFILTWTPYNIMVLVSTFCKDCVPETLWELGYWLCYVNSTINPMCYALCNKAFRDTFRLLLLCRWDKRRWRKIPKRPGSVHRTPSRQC
Kind of test: Displacement of radioligand from muscarinic M1 receptor at 10 uM.
`Cn1/c(=N/NC(=O)CC2CCCC2)sc2cc(OC(F)(F)F)ccc21` returned an Activity of 34%.

In turn, `CC(C)OC(=O)N/N=c1\sc2cc(OC(F)(F)F)ccc2n1C` registered an Activity of 21%.

`Cn1/c(=N/NC(=O)CC(C)(C)C)sc2cc(OC(F)(F)F)ccc21`: the Activity came out at 0%.

In another test the target is Sodium-dependent serotonin transporter (Homo sapiens) (UniProt P31645). Kind of test: (§1) Binding affinity to SERT at 10 uM by displacement assay.
Chain of Sodium-dependent serotonin transporter (Homo sapiens) (P31645 whole entry, looked up): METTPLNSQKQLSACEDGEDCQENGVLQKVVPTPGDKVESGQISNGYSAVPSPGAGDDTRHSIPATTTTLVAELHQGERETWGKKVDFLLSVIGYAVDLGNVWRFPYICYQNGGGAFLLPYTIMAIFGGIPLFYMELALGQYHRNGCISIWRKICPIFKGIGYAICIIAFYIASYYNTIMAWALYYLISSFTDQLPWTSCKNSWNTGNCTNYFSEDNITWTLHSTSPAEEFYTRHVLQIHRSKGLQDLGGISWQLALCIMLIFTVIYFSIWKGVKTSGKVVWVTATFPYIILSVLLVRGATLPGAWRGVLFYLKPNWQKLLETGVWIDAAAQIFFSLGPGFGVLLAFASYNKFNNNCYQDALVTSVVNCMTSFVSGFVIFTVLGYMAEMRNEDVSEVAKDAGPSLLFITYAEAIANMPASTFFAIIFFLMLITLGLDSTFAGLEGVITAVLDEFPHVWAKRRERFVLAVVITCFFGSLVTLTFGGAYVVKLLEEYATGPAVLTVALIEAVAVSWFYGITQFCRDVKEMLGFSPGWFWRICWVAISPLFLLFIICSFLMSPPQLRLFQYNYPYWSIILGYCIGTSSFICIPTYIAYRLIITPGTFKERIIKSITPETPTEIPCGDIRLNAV
`Cn1/c(=N/NC(=O)CC2CCCC2)sc2cc(OC(F)(F)F)ccc21` registered an Activity of 20%.

`CC(C)OC(=O)N/N=c1\sc2cc(OC(F)(F)F)ccc2n1C` registered an Activity of 14%.

Take `Cn1/c(=N/NC(=O)CC(C)(C)C)sc2cc(OC(F)(F)F)ccc21`: the Activity was determined as 0%.

Test system in a further test: not listed separately
As to the kind of experiment: Displacement of radioligand from GABAB receptor at 10 uM.
For `Cn1/c(=N/NC(=O)CC2CCCC2)sc2cc(OC(F)(F)F)ccc21`, the Activity stood at 12%.

Regarding `CC(C)OC(=O)N/N=c1\sc2cc(OC(F)(F)F)ccc2n1C`, the Activity was 0%.

Turning to `Cn1/c(=N/NC(=O)CC(C)(C)C)sc2cc(OC(F)(F)F)ccc21`, the Activity stood at 16%.

The next test addresses Histamine H1 receptor (Homo sapiens) (UniProt P35367). As to the kind of experiment: Displacement of radioligand from histamine H1 receptor at 10 uM.
Molecule `Cn1/c(=N/NC(=O)CC2CCCC2)sc2cc(OC(F)(F)F)ccc21` had an Activity of 0%.

Turning to `CC(C)OC(=O)N/N=c1\sc2cc(OC(F)(F)F)ccc2n1C`, the Activity worked out at 0%.

Molecule `Cn1/c(=N/NC(=O)CC(C)(C)C)sc2cc(OC(F)(F)F)ccc21` displayed an Activity of 22%.

Another test deals with D(2) dopamine receptor (Homo sapiens) (UniProt P14416). As to the kind of experiment: Displacement of radioligand from dopamine D2 receptor at 10 uM.
Chain of D(2) dopamine receptor (Homo sapiens) (P14416 whole entry): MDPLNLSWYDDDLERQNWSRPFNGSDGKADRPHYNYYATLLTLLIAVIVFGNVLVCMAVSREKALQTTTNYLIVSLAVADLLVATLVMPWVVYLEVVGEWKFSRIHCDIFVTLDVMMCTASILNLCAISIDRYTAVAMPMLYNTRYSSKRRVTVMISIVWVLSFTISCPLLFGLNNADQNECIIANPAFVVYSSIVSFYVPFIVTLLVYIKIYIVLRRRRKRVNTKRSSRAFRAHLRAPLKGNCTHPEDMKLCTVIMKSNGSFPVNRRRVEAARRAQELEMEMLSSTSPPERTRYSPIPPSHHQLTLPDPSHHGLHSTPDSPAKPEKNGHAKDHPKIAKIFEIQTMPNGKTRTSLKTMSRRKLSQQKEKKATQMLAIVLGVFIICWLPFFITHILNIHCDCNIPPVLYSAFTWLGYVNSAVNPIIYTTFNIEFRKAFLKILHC
`Cn1/c(=N/NC(=O)CC2CCCC2)sc2cc(OC(F)(F)F)ccc21`: the Activity turned out to be 0%.

As for `CC(C)OC(=O)N/N=c1\sc2cc(OC(F)(F)F)ccc2n1C`, the Activity turned out to be 0%.

`Cn1/c(=N/NC(=O)CC(C)(C)C)sc2cc(OC(F)(F)F)ccc21` showed an Activity of 0%.

For the next test, the target named is Sodium-dependent serotonin transporter (Homo sapiens) (UniProt P31645). The test is described as §1.
For the molecule `Cn1/c(=N/NC(=O)CC2CCCC2)sc2cc(OC(F)(F)F)ccc21`, the Activity is 50%.

Consider `CC(C)OC(=O)N/N=c1\sc2cc(OC(F)(F)F)ccc2n1C`, for which the Activity worked out at 16%.

`Cn1/c(=N/NC(=O)CC(C)(C)C)sc2cc(OC(F)(F)F)ccc21` displayed an Activity of 20%.

Another test addresses Voltage-gated potassium channel, KQT; KCNQ2(Kv7.2)/KCNQ3(Kv7.3) (Homo sapiens, UniProt O43525+O43526). As to the kind of experiment: Activation of KCNQ2/KCNQ3 expressed in CHO cells by isotopic efflux assay. Format: cell-based. Put shortly:
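86Rb+ flux in K+-channel-expressing cells loaded by culture in 86RbCl, then washed in EBSS. Preincubated with drug (0.01-30 μM in EBSS), then efflux stimulated by submaximal KCl (generally 7-20 mM) with drug still present. Supernatant and SDS lysate counted by Cherenkov. Percent efflux normalized to high-KCl (generally 30-135 mM) maximum. EC50 from eight-point half-log curves; mean of 2-4 determinations ± SEM.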
`Cn1/c(=N/NC(=O)CC2CCCC2)sc2cc(OC(F)(F)F)ccc21` had a pEC50 of 7.36.

With `CC(C)OC(=O)N/N=c1\sc2cc(OC(F)(F)F)ccc2n1C`, the pEC50 was 7.02.

For `Cn1/c(=N/NC(=O)CC(C)(C)C)sc2cc(OC(F)(F)F)ccc21`, the pEC50 was 7.31.

In a further test the target is T5, Endothelin-1 receptor (Homo sapiens) (UniProt P25101).
T5 sequence (whole entry): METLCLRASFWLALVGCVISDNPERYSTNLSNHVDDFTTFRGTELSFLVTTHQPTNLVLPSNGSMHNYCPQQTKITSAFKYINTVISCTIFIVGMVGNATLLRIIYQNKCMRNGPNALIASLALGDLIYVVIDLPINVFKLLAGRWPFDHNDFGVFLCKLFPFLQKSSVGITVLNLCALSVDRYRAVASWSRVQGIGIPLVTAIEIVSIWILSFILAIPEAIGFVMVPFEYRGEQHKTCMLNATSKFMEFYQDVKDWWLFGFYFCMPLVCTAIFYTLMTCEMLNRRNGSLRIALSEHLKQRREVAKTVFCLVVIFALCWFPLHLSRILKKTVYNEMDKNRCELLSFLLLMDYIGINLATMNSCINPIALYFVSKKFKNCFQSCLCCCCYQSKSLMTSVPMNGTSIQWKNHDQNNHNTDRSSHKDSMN
Kind of test: Displacement of [125I]endothelin-1 from human recombinant endothelin A receptor expressed in CHO cells. Format: cell-based.
On to `Cn1/c(=N/NC(=O)CC2CCCC2)sc2cc(OC(F)(F)F)ccc21`, for which the Activity came to 0%.

For `CC(C)OC(=O)N/N=c1\sc2cc(OC(F)(F)F)ccc2n1C`, the Activity is 0%.

For `Cn1/c(=N/NC(=O)CC(C)(C)C)sc2cc(OC(F)(F)F)ccc21`, the Activity was 0%.
